# Laboratory results: PMC8212730 (Clinical and Translational Science, 2021)
# Like-named read-outs stand apart in the source and are kept apart here.
# What was measured:
# [1] = human plasma; ref not given; cited from earlier work
# [2] = healthy participants; strong CYP3A4 inhibitor itraconazole; cited from earlier work
# [3] = patients with AML after multiple doses of ivosidenib; PBPK model; cited from earlier work
# [4] = Concentration-corrected QT; format: in vivo, human; conditions: human, plasma, oral, 500 mg
# How it was run: (§1)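 Patients on ivosidenib 500 mg q.d. had triplicate ECGs with time-matched plasma samples, pooled with two other phase I studies (solid tumours, healthy volunteers): 171 patients, 1203 measurements. Plasma drug was measured by LC-MS/MS. A linear mixed-effects model had population intercept and slope with bivariate-normal between-subject variability. Covariates were selected stepwise (likelihood ratio, 0.05). ΔQTcF and 90% CI were predicted at geometric mean Cmax. Fridericia and Bazett corrections were compared.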
# [5] = tested on: corrected QT interval (QTcF); experiment: Concentration-corrected QT; format: in vivo, human
# How it was run: as §1
# [6] = Final population PK model of ivosidenib; format: in vivo, human
# human CYP3A4 = conditions: cited from earlier work
# Exposure-safety analysis = format: in vivo, human
# CYP2C8 = conditions: cited from earlier work
# CYP2C9 = conditions: in vitro; cited from earlier work
# CYP2B6 = conditions: cited from earlier work
# mIDH1 R/R AML = conditions: 500 mg q.d., cited from earlier work
# [7] = cited from earlier work; for Median time to maximal concentration range: across dose range
# [8] = Exposure-efficacy analysis; format: in vivo, human; conditions: human, plasma, oral, AUCss range of quartile
# How it was run: (§2)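 Plasma drug was measured by LC-MS/MS (ranges 1–1000 and 50–50,000 ng/ml). Data were fitted with a two-compartment population PK model with first-order absorption and elimination. Individual empirical Bayes estimates gave steady-state AUC per patient from the nominal q.d. dose. AUCss was related to CR, CR/CRh, overall response and non-CR/CRh response by logistic regression and Kaplan-Meier plots.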
# R/R AML = experiment: Exposure-efficacy analysis; format: in vivo, human
# How it was run: as §2
# [9] = single dose 500 mg; cited from earlier work
# [10] = final population PK model, derived from steady-state parameters and fold changes
# [11] = final population PK model, single dose to steady state
smiles,measurement,setting,value
N#Cc1ccnc(N2C(=O)CC[C@H]2C(=O)N(c2cncc(F)c2)[C@H](C(=O)NC2CC(F)(F)C2)c2ccccc2Cl)c1 [ivosidenib],Protein bound,[1],~ 90%
same,Change in plasma AUC with itraconazole,[2],1.69 fold
same,Predicted change in plasma AUC in the presence of itraconazole,[3],1.44 fold
same,Cmax,[4],6550 ng/mL
same,Predicted ΔQTcF,"[5]; at 6551 ng/ml, geometric mean Cmax for 500 mg q.d.",17.2 ms
same,Relationship between ΔQTcF and ivosidenib concentration,[5]; in vivo,significant direct relationship
same,Increase of ΔQTcF with plasma ivosidenib concentration (slope),[5]; linear mixed-effects model,0.00258 msec/(ng/ml)
same,Dose proportionality of exposure,[6]; 100 mg b.i.d. and 300-1200 mg q.d.,slightly less than dose proportional
same,Predicted Cmax in the typical patient,"[6]; 500 mg q.d., steady state, albumin 37 g/L, weight 74.2 kg, no CYP3A4 inhibitor",4827 ng/mL
same,Reduction in ivosidenib CL/F,[6]; concomitant fluconazole,41%
same,Reduction in ivosidenib CL/F,[6]; concomitant posaconazole,35%
same,Reduction in ivosidenib CL/F,[6]; concomitant voriconazole,36%
same,Effect of concomitant pantoprazole or famotidine on CL/F,[6]; covariate analysis,did not affect
same,Impact of mild CYP3A4 inhibitors,[6]; covariate analysis,minimal
same,Correlation between CL/F and hepatic function indicators,"[6]; covariate analysis, patients with mild hepatic impairment",no correlation
same,Albumin ratio-CL/F exponent,[6]; final population PK model,0.99
same,Albumin ratio-Vc/F exponent,[6]; final population PK model,1.1
same,Baseline albumin-Vc/F exponent,[6]; final population PK model,0.73
same,Decrease in relative bioavailability from single dose to steady state,[6]; final population PK model,2 fold
same,Fold change in CL with mild CYP3A inhibitors,[6]; final population PK model,1.04
same,Fold change in CL with other moderate/strong CYP3A inhibitors,[6]; final population PK model,0.92
same,Increase in exposure with a doubling of dose,[6]; final population PK model,~ 40%
same,Steady-state Q/F,[6]; final population PK model,15.8 L/h
same,Steady-state Vc/F,[6]; final population PK model,234 L
same,Steady-state Vp/F,[6]; final population PK model,151 L
same,"Tlag (zero-order release duration, lag-time)",[6]; final population PK model,0.27 h
same,ka (first-order absorption rate constant),[6]; final population PK model,1.38 h⁻¹
same,Wt-Vc/F exponent,"[6]; final population PK model, baseline body weight",0.92
same,Fold change in CL with fluconazole,"[6]; final population PK model, concomitant fluconazole",0.59
same,Fold change in CL with posaconazole,"[6]; final population PK model, concomitant posaconazole",0.65
same,Fold change in CL with voriconazole,"[6]; final population PK model, concomitant voriconazole",0.64
same,First-dose CL/F,[6]; [10],1.63 L/h
same,First-dose Q/F,[6]; [10],4.8 L/h
same,First-dose Vc/F,[6]; [10],71 L
same,First-dose Vp/F,[6]; [10],46 L
same,Steady-state CL/F,"[6]; final population PK model, oral, patients with mIDH1 advanced hematologic malignancies",5.39 L/h
same,Steady-state fold change in CL,[6]; [11],1.66
same,Steady-state fold change in Frel,[6]; [11],0.5
same,Effect of time-varying albumin changes on plasma exposure,"[6]; human, in vivo",less than 20%
same,Increase in AUCss,[6]; moderate/strong CYP3A4 inhibitors,60%
same,Contribution to metabolism of ivosidenib,human CYP3A4; CYP3A4,major metabolism pathway
same,Inducer status,"human CYP3A4; in vitro, human CYP3A4",inducer
same,Substrate status,"human CYP3A4; in vitro, human CYP3A4",substrate
same,Incidence of new or worsening all grade ALT,Exposure-safety analysis; 253 patients,15%
same,Association between incidence of events for all safety end points and AUCss,Exposure-safety analysis; logistic regression,no association
same,Contribution to metabolism of ivosidenib,CYP2C8,minor contributions
same,Inducer status,CYP2C8; in vitro,may also be an inducer
same,Inducer status,CYP2C9,may also be an inducer
same,Contribution to metabolism of ivosidenib,CYP2B6,minor contributions
same,Inducer status,CYP2B6; in vitro,may also be an inducer
same,Rate of CR plus CRh,mIDH1 R/R AML; 174 patients with mIDH1 R/R AML,32.8%
same,Median duration of CR/CRh,mIDH1 R/R AML,8.2 months
same,Median time to CR/CRh response,mIDH1 R/R AML,2 months
same,Half-life,[7]; after a single dose,72 to 138 h
same,Time to steady state,[7]; daily dosing,≤ 14 days
same,Median time to maximal concentration range,[7]; multiple dosing,1.9 to 4.0 h
same,Median time to maximal concentration range,[7]; single dose administration,2.4 to 5.5 h
same,AUC,"[8]; AUCss quartile 1, 51 patients",40.9 to 93.1 µg·h/mL
same,AUC,"[8]; AUCss quartile 2, 50 patients",93.4 to 122 µg·h/mL
same,AUC,"[8]; AUCss quartile 3, 50 patients",124 to 170 µg·h/mL
same,AUC,"[8]; AUCss quartile 4, 50 patients",171 to 361 µg·h/mL
same,Incidence of CR (complete remission),R/R AML; AUCss quartile 1,11 (22%) n
same,Incidence of CR/CRh,R/R AML; AUCss quartile 1,17 (33%) n
same,Incidence of OR (overall response),R/R AML; AUCss quartile 1,20 (39%) n
same,Incidence of CR (complete remission),R/R AML; AUCss quartile 2,12 (24%) n
same,Incidence of CR/CRh,R/R AML; AUCss quartile 2,15 (30%) n
same,Incidence of OR (overall response),R/R AML; AUCss quartile 2,18 (36%) n
same,Incidence of CR (complete remission),R/R AML; AUCss quartile 3,9 (18%) n
same,Incidence of CR/CRh,R/R AML; AUCss quartile 3,12 (24%) n
same,Incidence of OR (overall response),R/R AML; AUCss quartile 3,18 (36%) n
same,Incidence of CR (complete remission),R/R AML; AUCss quartile 4,11 (22%) n
same,Incidence of CR/CRh,R/R AML; AUCss quartile 4,15 (30%) n
same,Incidence of OR (overall response),R/R AML; AUCss quartile 4,19 (38%) n
same,Association between nominal AUCss and probability of clinical response,R/R AML; logistic regression,minimal
same,Patients with OR,R/R AML; of 201 patients with R/R AML,75 patients
same,Patients with non-CR/CRh response,R/R AML; of 201 patients with R/R AML,16 patients
same,Effect of mild/moderate hepatic impairment on ivosidenib exposure,[9],did not lead to clinically relevant changes in ivosidenib exposure
